In assay [1] the target is T1, Gastrin/cholecystokinin type B receptor (Homo sapiens, UniProt P32239).
T1 sequence (P32239 whole entry): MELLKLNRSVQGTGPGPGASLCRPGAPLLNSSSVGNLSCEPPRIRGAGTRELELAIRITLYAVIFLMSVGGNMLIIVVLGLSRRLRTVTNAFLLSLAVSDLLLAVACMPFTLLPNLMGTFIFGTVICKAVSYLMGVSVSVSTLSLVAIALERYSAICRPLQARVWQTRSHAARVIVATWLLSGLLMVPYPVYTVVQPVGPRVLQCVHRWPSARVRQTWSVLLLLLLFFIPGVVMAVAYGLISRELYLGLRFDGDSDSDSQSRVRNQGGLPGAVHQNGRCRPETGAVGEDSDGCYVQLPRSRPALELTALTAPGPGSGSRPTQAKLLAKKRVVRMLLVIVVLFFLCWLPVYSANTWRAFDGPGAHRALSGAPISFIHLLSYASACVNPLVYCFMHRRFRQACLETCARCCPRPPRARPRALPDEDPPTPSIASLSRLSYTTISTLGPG
The assay can be described thus: Concentration required to displace [125I]Bolton-Hunter CCK-8 from human Cholecystokinin type B receptor expressed in CHO-K1 cells. Format: cell-based.

Assay [2] deals with T2, Cholecystokinin receptor type A (Homo sapiens, UniProt P32238).
T2 sequence (P32238 whole entry): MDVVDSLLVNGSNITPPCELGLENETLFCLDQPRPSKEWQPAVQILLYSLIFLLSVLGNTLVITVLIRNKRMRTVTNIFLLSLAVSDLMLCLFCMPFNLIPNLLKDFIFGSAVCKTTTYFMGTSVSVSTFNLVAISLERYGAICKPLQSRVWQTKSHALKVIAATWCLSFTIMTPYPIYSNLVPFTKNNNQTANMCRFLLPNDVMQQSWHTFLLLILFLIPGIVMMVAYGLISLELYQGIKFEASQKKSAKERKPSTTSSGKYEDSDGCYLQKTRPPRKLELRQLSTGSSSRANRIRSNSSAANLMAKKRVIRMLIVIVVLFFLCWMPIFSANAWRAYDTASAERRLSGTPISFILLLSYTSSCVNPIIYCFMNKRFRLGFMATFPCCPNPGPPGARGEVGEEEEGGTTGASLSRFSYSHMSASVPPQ
In words: Concentration required to displace [125I]Bolton-Hunter CCK-8 from human Cholecystokinin type A receptor stably expressed in CHO-K1 cells. Format: cell-based.

Assay [3] is filed under the species Cavia porcellus. The assay can be described thus: Guinea pig gall bladder contraction by the compound at concentration 1 uM in the absence of MK329. Format: functional. The method, boiled down: (§1)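 Isolated guinea pig gallbladder incubated with ligand at 37 °C, 30 µM for 30 min or 1 µM for 60 min. Contraction expressed as percent of the contraction induced by 1 µM CCK-8.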

For assay [4], the species on record is Cavia porcellus. In words: Guinea pig gall bladder contraction by the compound at concentration 1 uM in the presence of MK329. Format: functional.
The species entered for assay [5] is Cavia porcellus. In words: (§2) Percent contraction of the guinea pig gall bladder uM. Format: functional. The gist of the method: as §1
The species entered for assay [6] is Cavia porcellus. Described as §2. Format: functional. Also on record: concentration or dose not given beside the values. The gist of the method: as §1
The species named for assay [7] is Cavia porcellus. The assay can be described thus: Percentage reversal of isolated guinea pig gall bladder contraction by the compound. Format: functional. The gist of the method: (§3)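 Isolated guinea pig gallbladder contraction induced by test ligand (30 µM screen), then reversed with MK-329 at 1 µM to confirm a CCK-A receptor-mediated response.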
For assay [8], the species on record is Rattus norvegicus. The assay can be described thus: Anorectic potency in rats conditioned to a palatable liquid diet and fasted for 2 hours. Format: functional.
For assay [9], the system named is Rattus norvegicus. The assay can be described thus: Maximal response of the rat to anorectic potency 30 min after intraperitoneal administration (1 uM/Kg). Format: functional.
The species named for assay [10] is Cavia porcellus. The assay can be described thus: Guinea pig gall bladder contraction by the compound at concentration 30 uM in the absence of MK329. Format: functional. The gist of the method:
as §1

The species named for assay [11] is Cavia porcellus. In words: Guinea pig gall bladder contraction by the compound at concentration 30 uM in the presence of MK329. Format: functional. The gist of the method: as §3
The test system of assay [12] is Rattus norvegicus. In words: Maximal response of the rat to anorectic potency 30 min after intraperitoneal administration (0.5 uM/Kg). Format: functional.
The species entered for assay [13] is Cavia porcellus. The assay can be described thus: Antagonist affinity (pKB) against contraction of guinea pig gall bladder measured at a dose 30 uM. Format: functional.
Assay [14] is filed under the species Cavia porcellus. In words: Percent contraction of the guinea pig gall bladder uM; Inactive. Format: functional. The gist of the method:
as §1

Each structure is given as a SMILES string. Calls of active or inactive are those of the source. No cut-off for these calls is given here.

The IC50 is the concentration at which inhibition is half-maximal. Turning to `CC(C)N(C(=O)CN1C(=O)C(NC(=O)Nc2ccccc2)C(=O)N(c2ccccc2)c2ccccc21)c1ccc(N(C)C)cc1.O=C(O)C(F)(F)F` (configuration not stated), the IC50 is 251 nM in assay [1] and 63.1 nM in assay [2]. Moreover, the figures for the GPGB tension in the assay listed under Cavia porcellus [3] and in the assay filed under Cavia porcellus [4] were 2.55 g and 0.01 g, respectively. The Activity in the assay filed under Cavia porcellus [5] is reported as 46%; in the assay filed under Cavia porcellus [6], 75%. The Reversal in the assay filed under Cavia porcellus [7] is given as 100%. Besides, the ED50 in the assay filed under Rattus norvegicus [8] turned out to be 0.09 µmol/kg. The molecule also gave a Max response with Rattus norvegicus [9] of 54%.
With `CC(C)N(C(=O)CN1C(=O)C(NC(=O)Nc2ccccc2)C(=O)N(c2ccccc2)c2ccccc21)c1ccc(N2CCOCC2)cc1` (configuration not stated), the half-maximal inhibitory concentration (IC50) in [1] is 158 nM. For the same molecule, the GPGB tension in the assay filed under Cavia porcellus [3] is 1.88 g; in the assay listed under Cavia porcellus [4], 0.43 g. In the assay listed under Cavia porcellus [5], the Activity came to 74%. In addition, in the assay filed under Cavia porcellus [7], the Reversal is 123%. In addition, in the assay filed under Rattus norvegicus [8], the ED50 is 0.2 µmol/kg. In the assay on Rattus norvegicus [9], this molecule yielded a Max response of 26%.
The molecule `N#CCCN(C(=O)CN1C(=O)C(NC(=O)Nc2ccccc2)C(=O)N(c2ccccc2)c2ccccc21)c1ccccc1` (configuration not stated) returned an Activity in the assay filed under Cavia porcellus [6] of 32%.
Same read-out and setting: the result for `CC(C)N(C(=O)CN1C(=O)C(NC(=O)Nc2ccccc2)C(=O)N(c2ccccc2)c2ccccc21)C(C)C` (configuration not stated) reads 21%; that for `O=C(Nc1ccccc1)NC1C(=O)N(CC(=O)N(c2ccccc2)c2ccccc2)c2ccccc2N(c2ccccc2)C1=O` (configuration not stated), 43%.
Take `COc1ccc(N(C(=O)CN2C(=O)C(NC(=O)Nc3ccccc3)C(=O)N(c3ccccc3)c3ccccc32)C(C)C)cc1` (configuration not stated): the half-inhibitory concentration (IC50) is 50.1 nM in assay [1] and 79.4 nM in assay [2]. The results for the GPGB tension in the assay listed under Cavia porcellus [10] and in the assay listed under Cavia porcellus [11] were 2.88 g and 0.2 g, respectively. In addition, the Activity in the assay listed under Cavia porcellus [5] stood at 82%; in the assay listed under Cavia porcellus [6], 93%. Besides, in the assay listed under Cavia porcellus [7], the Reversal is 107%. Besides, in the assay listed under Rattus norvegicus [8], the ED50 is 0.07 µmol/kg. This molecule also displayed a Max response in the assay with Rattus norvegicus [9] of 62%.
Molecule `CCN(C(=O)CN1C(=O)C(NC(=O)Nc2ccccc2)C(=O)N(c2ccccc2)c2ccccc21)c1ccccc1` (configuration not stated) registered an Activity in the assay listed under Cavia porcellus [6] of 66%.
On the same count and under the same terms, the result for `CCN(CC)C(=O)CN1C(=O)C(NC(=O)Nc2ccccc2)C(=O)N(c2ccccc2)c2ccccc21` (configuration not stated) reads 38%.
In the assay filed under Rattus norvegicus [8], `CSCC[C@H](NC(=O)[C@H](Cc1ccc(OS(=O)(=O)O)cc1)NC(=O)[C@@H](N)CC(=O)O)C(=O)NCC(=O)N[C@@H](Cc1c[nH]c2ccccc12)C(=O)N[C@@H](CCSC)C(=O)N[C@@H](CC(=O)O)C(=O)N[C@@H](Cc1ccccc1)C(N)=O` [SINCALIDE] registered an ED50 of 0.03 µmol/kg. Moreover, the Max response with Rattus norvegicus [12] is 96%.
Take `CC(C)N(C(=O)CN1C(=O)C(NC(=O)Nc2ccccc2)C(=O)N(c2ccccc2)c2ccccc21)c1ccccc1` (configuration not stated): the values for the GPGB tension in the assay filed under Cavia porcellus [10] and in the assay listed under Cavia porcellus [11] were 2.53 g and 0.43 g, respectively. Also, the Activity in the assay filed under Cavia porcellus [6] amounted to 86%. Also, the Reversal in the assay filed under Cavia porcellus [7] is 117%. The ED50 in the assay listed under Rattus norvegicus [8] was found to be 0.95 µmol/kg. The Max response in the assay on Rattus norvegicus [9] is 48%.
A word on the pKB: it is −log10 of the KB, conventionally taken in molar units. Turning to `CC(C)N(C(=O)CN1C(=O)C(NC(=O)Nc2ccccc2)C(=O)N(c2ccccc2)c2ccccc21)c1ccc(C(=O)O)cc1` (configuration not stated), the half-inhibitory concentration (IC50) was 39.8 nM in assay [1] and 2510 nM in assay [2]. In the assay filed under Cavia porcellus [6], the Activity turned out to be 10%. Further, the negative logarithm of the KB (pKB) in the assay filed under Cavia porcellus [13] is on record as 6.14.
Regarding `CC(C)N(Cc1ccccc1)C(=O)CN1C(=O)C(NC(=O)Nc2ccccc2)C(=O)N(c2ccccc2)c2ccccc21` (configuration not stated), in the assay listed under Cavia porcellus [6], the Activity is 34%.
For `O=C(O)CN(C(=O)CN1C(=O)C(NC(=O)Nc2ccccc2)C(=O)N(c2ccccc2)c2ccccc21)c1ccccc1` (configuration not stated), the result in the assay filed under Cavia porcellus [14] was inactive. This molecule also showed a pKB in the assay listed under Cavia porcellus [13] of 6.33.
In the assay listed under Cavia porcellus [6], `NCCN(C(=O)CN1C(=O)C(NC(=O)Nc2ccccc2)C(=O)N(c2ccccc2)c2ccccc21)c1ccccc1` (configuration not stated) had an Activity of 7%. Besides, in the assay listed under Cavia porcellus [13], the pKB worked out at 5.88.
Take `O=C(CN1C(=O)C(NC(=O)Nc2ccccc2)C(=O)N(c2ccccc2)c2ccccc21)Nc1ccccc1` (configuration not stated): the result in the assay listed under Cavia porcellus [14] was inactive. In the assay listed under Cavia porcellus [13], the negative logarithm of the KB (pKB) stood at 6.33.
Turning to `O=C(Nc1ccccc1)NC1C(=O)N(CC(=O)N(CCNC(=O)OCc2ccccc2)c2ccccc2)c2ccccc2N(c2ccccc2)C1=O` (configuration not stated), the outcome in the assay filed under Cavia porcellus [14] was inactive.
Molecule `CCCN(C(=O)CN1C(=O)C(NC(=O)Nc2ccccc2)C(=O)N(c2ccccc2)c2ccccc21)c1ccccc1` (configuration not stated) had an Activity in the assay filed under Cavia porcellus [6] of 50%.
Same read-out and setting: then `CCOC(=O)CN(C(=O)CN1C(=O)C(NC(=O)Nc2ccccc2)C(=O)N(c2ccccc2)c2ccccc21)c1ccccc1` (configuration not stated), with 16%.
`CC(C)N(C(=O)CN1C(=O)C(NC(=O)Nc2ccccc2)C(=O)N(c2ccccc2)c2ccccc21)c1ccc(O)cc1` (configuration not stated): the concentration for half-maximal inhibition (IC50) in [1] is 15.8 nM; in [2] it was 39.8 nM. In addition, the GPGB tension in the assay listed under Cavia porcellus [10] was 2.25 g; in the assay listed under Cavia porcellus [11], 0 g. The Activity in the assay filed under Cavia porcellus [6] was 81%. For the same molecule, in the assay listed under Cavia porcellus [7], the Reversal amounted to 100%. The molecule also displayed an ED50 in the assay listed under Rattus norvegicus [8] of 0.05 µmol/kg. In addition, the Max response with Rattus norvegicus [9] is listed as 74%.
Molecule `O=C(Nc1ccccc1)NC1C(=O)N(CC(=O)N(c2ccccc2)C2CCCCC2)c2ccccc2N(c2ccccc2)C1=O` (configuration not stated) registered an Activity in the assay filed under Cavia porcellus [6] of 26%.
Take `CN(C(=O)CN1C(=O)C(NC(=O)Nc2ccccc2)C(=O)N(c2ccccc2)c2ccccc21)c1ccccc1` (configuration not stated): the result in the assay filed under Cavia porcellus [14] was inactive. Further, the pKB in the assay filed under Cavia porcellus [13] is 6.27.
As for `CCCCN(C(=O)CN1C(=O)C(NC(=O)Nc2ccccc2)C(=O)N(c2ccccc2)c2ccccc21)c1ccccc1` (configuration not stated), in the assay listed under Cavia porcellus [6], the Activity came out at 27%.
`CC(C)N(C(=O)CN1C(=O)C(NC(=O)Nc2ccccc2)C(=O)N(c2ccccc2)c2ccccc21)c1ccc(F)cc1` (configuration not stated): the 50% inhibitory concentration (IC50) in assay [1] was 31.6 nM; in assay [2], 100 nM. Further, the GPGB tension in the assay filed under Cavia porcellus [3] worked out at 2.14 g; in the assay listed under Cavia porcellus [4] it was 0.34 g. The Activity in the assay listed under Cavia porcellus [5] is given as 53%. Besides, in the assay listed under Cavia porcellus [7], the Reversal is listed as 116%. Besides, the ED50 in the assay listed under Rattus norvegicus [8] was found to be 0.2 µmol/kg. Also, the Max response in the assay on Rattus norvegicus [9] is reported as 56%.

Source of the values: ChEMBL document CHEMBL1129669, “Discovery of 1,5-benzodiazepines with peripheral cholecystokinin (CCK-A) receptor agonist activity. 1. Optimization of the agonist "trigger"” (J Med Chem, 1996).
